Results published in ChEMBL document CHEMBL2331436, “Antimicrobial phenolics and unusual glycerides from Helichrysum italicum subsp. microphyllum” (2013).
≈ marks a conversion by molar mass, not a printed value.

What was measured:
Format in all cases: functional
[1] = tested on: Staphylococcus aureus; test: Antibacterial activity against Staphylococcus aureus 1199B overexpressing NorA pump after 18 hrs by MTT assay
Outline: (§1)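 MIC by broth microdilution in Mueller-Hinton broth with 20 mg/L Ca2+ and 10 mg/L Mg2+. Strains were grown overnight on nutrient agar at 37 °C. Agents were dissolved in DMSO, diluted in broth to a 512 mg/L stock, and serially diluted to a final 128−0.25 range with inoculum. Plates ran in duplicate for 18 h at 37 °C, then […] methanolic MTT for 30 min, scored by blue colour.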

[2] = tested on: Staphylococcus aureus; test: Antibacterial activity against epidemic methicillin-resistant Staphylococcus aureus EMRSA-15 after 18 hrs by MTT assay; conditions: EMRSA-15, 18 h; outline: as §1
[3] = tested on: Staphylococcus aureus; test: Antibacterial activity against Staphylococcus aureus XU212 overexpressing TetK tetracycline efflux pump after 18 hrs by MTT assay; conditions: XU212, 18 h; outline: as §1
[4] = tested on: Staphylococcus aureus; test: Antibacterial activity against Staphylococcus aureus RN4220 overexpressing MsrA macrolide efflux protein after 18 hrs by MTT assay; conditions: RN4220, 18 h; outline: as §1
[5] = tested on: Staphylococcus aureus; test: Antibacterial activity against epidemic methicillin-resistant Staphylococcus aureus EMRSA-16 after 18 hrs by MTT assay; conditions: EMRSA-16, 18 h; outline: as §1
[6] = tested on: Staphylococcus aureus; test: Antibacterial activity against Staphylococcus aureus ATCC 25923 after 18 hrs by MTT assay; conditions: ATCC 25923, 18 h
Outline: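 Strain grown overnight at 37 °C on nutrient agar before assay. MIC by broth microdilution in Mueller-Hinton broth with 20 mg/L Ca2+ and 10 mg/L Mg2+. Agents in DMSO, diluted in MHB to a 512 mg/L stock, then serially diluted to a final 128−0.25 […]. Duplicates, 18 h at 37 °C, then 5 mg/L methanolic MTT for 30 min; colour read-out.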

Compound | MIC [1] [µg/mL] | MIC [2] [µg/mL] | MIC [3] [µg/mL] | MIC [4] [µg/mL] | MIC [5] [µg/mL] | MIC [6] [µg/mL]
CCc1c(C)oc(=O)c(C(C)c2c(O)c(CC=C(C)C)c(O)c(C(C)=O)c2O)c1O (stereo unspecified) | 128 (≈ 307 µM) | 128 (≈ 307 µM) | > 128 | 128 (≈ 307 µM) | 128 (≈ 307 µM) | 64 (≈ 154 µM)
C=C(COC(=O)C(C)C)[C@H]1Cc2cc(C(C)=O)ccc2O1 | > 128 | > 128 | > 128 | > 128 | > 128 | > 128
CCc1oc(=O)c(Cc2c(O)c3c(c(C(C)=O)c2O)OC(C)(C)CC3)c(O)c1C [CYCLOARZANOL A] | 128 (≈ 318 µM) | 128 (≈ 318 µM) | 128 (≈ 318 µM) | 32 (≈ 79.5 µM) | > 128 | 32 (≈ 79.5 µM)
C=C(COC(C)=O)[C@H]1Cc2cc(C(C)=O)ccc2O1 | > 128 | > 128 | > 128 | > 128 | > 128 | > 128
C=C(COC(=O)CCC(C)C)[C@H]1Cc2cc(C(C)=O)ccc2O1 | > 128 | > 128 | > 128 | > 128 | > 128 | > 128
CCCc1oc(=O)c(C(c2ccccc2)c2c(O)c(CC=C(C)C)c(O)c(C(C)=O)c2O)c(O)c1C(C)C (stereo unspecified) | 16 (≈ 30.7 µM) | 6 (≈ 11.5 µM) | 4 (≈ 7.68 µM) | 2 (≈ 3.84 µM) | 8 (≈ 15.4 µM) | 8 (≈ 15.4 µM)
CCc1oc(=O)c(Cc2c(O)c(CC=C(C)C)c(O)c(C(C)=O)c2O)c(O)c1CC | 1 (≈ 2.4 µM) | 2 (≈ 4.8 µM) | 16 (≈ 38.4 µM) | 2 (≈ 4.8 µM) | 2 (≈ 4.8 µM) | 1 (≈ 2.4 µM)
CCC(C)C(=O)C(C)c1oc(=O)c(C)c(O)c1C (stereo unspecified) [MICROPYRONE] | > 128 | > 128 | > 128 | 128 (≈ 507 µM) | 128 (≈ 507 µM) | > 128
C=C(COC(=O)CCCCCCCC)[C@H]1Cc2cc(C(C)=O)ccc2O1 [NONANOYLBITALIN A] | > 128 | > 128 | > 128 | > 128 | > 128 | > 128
CCn1cc(C(=O)O)c(=O)c2cc(F)c(N3CCNCC3)cc21 [NORFLOXACIN] | 32 (≈ 100 µM) | 0.5 (≈ 1.57 µM) | 8 (≈ 25.1 µM) | 0.5 (≈ 1.57 µM) | 128 (≈ 401 µM) | 0.5 (≈ 1.57 µM)
C=C(COC(=O)CCCCCCC/C=C\CCCCCCCC)[C@H]1Cc2cc(C(C)=O)ccc2O1 [OLEOYLBITALIN A] | > 128 | > 128 | > 128 | > 128 | > 128 | > 128
C=C(COC(=O)CC)[C@H]1Cc2cc(C(C)=O)ccc2O1 [PROPANOYLBITALIN A] | > 128 | > 128 | > 128 | > 128 | > 128 | > 128
CCCCCC(=O)C(c1c(O)c(CC=C(C)C)c(O)c(C(C)=O)c1O)c1c(O)c(CC)c(C)oc1=O (stereo unspecified) | 16 (≈ 32 µM) | 16 (≈ 32 µM) | 16 (≈ 32 µM) | 8 (≈ 16 µM) | 8 (≈ 16 µM) | 8 (≈ 16 µM)
CCc1oc(OC)c(Cc2c(O)c(CC=C(C)C)c(O)c(C(C)=O)c2O)c(=O)c1C [METHYLARZANOL] | > 128 | > 128 | > 128 | > 128 | > 128 | > 128
CCc1oc(=O)c(Cc2c(O)c(CC=C(C)C)c(O)c(C(C)=O)c2O)c(O)c1C [ARZANOL] | 1 (≈ 2.48 µM) | 4 (≈ 9.94 µM) | 4 (≈ 9.94 µM) | 2 (≈ 4.97 µM) | 2 (≈ 4.97 µM) | 1 (≈ 2.48 µM)
CCc1oc(=O)c(Cc2c(O)c(C)c(CC)oc2=O)c(O)c1C [HELIPYRONE] | > 128 | > 128 | > 128 | 12 (≈ 37.5 µM) | 128 (≈ 400 µM) | 64 (≈ 200 µM)
CCc1oc(=O)c(Cc2c(O)c(C(C)=O)c(O)c3c2OC(C)(C)CC3)c(O)c1C [CYCLOARZANOL B] | > 128 | > 128 | > 128 | > 128 | > 128 | > 128
COC(=O)/C=C\c1ccc(OC/C=C(\C)CCC=C(C)C)cc1 | > 128 | > 128 | > 128 | > 128 | > 128 | > 128
COC(=O)/C=C/c1ccc(OC/C=C(\C)CCC=C(C)C)cc1 | > 128 | > 128 | > 128 | > 128 | > 128 | > 128
C=C(COC(=O)C(C)CC)[C@H]1Cc2cc(C(C)=O)ccc2O1 (stereo partly specified) | > 128 | > 128 | > 128 | > 128 | > 128 | > 128
CCCc1oc(=O)c(C(C)c2c(O)c(CC=C(C)C)c(O)c(C(C)=O)c2O)c(O)c1C(C)C (stereo unspecified) | 32 (≈ 69.8 µM) | 32 (≈ 69.8 µM) | 128 (≈ 279 µM) | 32 (≈ 69.8 µM) | 128 (≈ 279 µM) | 128 (≈ 279 µM)
